Assay results taken from ChEMBL document CHEMBL1148398, “Design, synthesis, and biological evaluation of thio-containing compounds with serum HDL-cholesterol-elevating properties” (2004).

Tests used:
Assay type in all cases: functional
Rattus norvegicus [1] = assay: Percent change in total plasma cholesterol in hypercholesterolemic rats dosed at 100 mg/kg/day for 8 days
Cricetinae gen. sp. [2] = assay: Percent change in low-density lipoprotein cholesterol following oral administration of compound in hypercholesterolemic hamsters at 100 mg/kg/day for 14 days
Summary of the method: (§1)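 Male Syrian Golden hamsters pre-fed chow plus 0.25% cholesterol for 2 weeks and kept on it. Dosed 100 mg/kg/day by oral gavage in 2% Tween 80/saline for 14 days. Serum total cholesterol and glycerol-blanked triglycerides read enzymatically; lipoproteins separated by FPLC with cholesterol measured in each fraction. % change versus vehicle controls; six per group, p < 0.05.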

Cricetinae gen. sp. [3] = assay: Percent change in very low-density lipoprotein cholesterol following oral administration of compound in hypercholesterolemic hamsters at 100 mg/kg/day for 14 days; summary of the method: as §1
Cricetinae gen. sp. [4] = assay: Percent change in triglycerides following oral administration of compound in hypercholesterolemic hamsters at 100 mg/kg/day for 14 days; summary of the method: as §1
Cricetinae gen. sp. [5] = assay: Percent change in total plasma cholesterol following oral administration of compound in hypercholesterolemic hamsters at 100 mg/kg/day for 14 days; summary of the method: as §1
Rattus norvegicus [6] = assay: Percent change in triglycerides in hypercholesterolemic rats at a dose of 100 mg/kg/day for 8 days
Rattus norvegicus [7] = assay: Percent change in very low-density lipoprotein cholesterol following oral administration of compound in normal chow-fed rats at 100 mg/kg/day for 4 days
Summary of the method: (§2)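 Chow-fed male Sprague–Dawley CD rats, 60–80 g, gavaged 100 mg/kg/day for 4 days in 1.3% Tween 80/0.25% CMC. Fasted overnight, bled 24 h after the last dose. Total cholesterol and glycerol-blanked triglycerides read enzymatically; lipoproteins by FPLC with cholesterol per fraction. % change versus control; six per group, p < 0.05.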

Cricetinae gen. sp. [8] = assay: Percent change in high-density lipoprotein cholesterol following oral administration of compound in hypercholesterolemic hamsters at 100 mg/kg/day for 14 days; summary of the method: as §1
Rattus norvegicus [9] = assay: Percent change in high-density lipoprotein cholesterol in hypercholesterolemic rats dosed at 100 mg/kg/day for 8 days
Rattus norvegicus [10] = assay: Percent change in low-density lipoprotein cholesterol following oral administration of compound in normal chow-fed rats at 100 mg/kg/day for 4 days; summary of the method: as §2
Rattus norvegicus [11] = assay: Percent change in high-density lipoprotein cholesterol following oral administration of compound in normal chow-fed rats at 100 mg/kg/day for 4 days; summary of the method: as §2
Rattus norvegicus [12] = assay: Percent change in total plasma cholesterol following oral administration of compound in normal chow-fed rats at 100 mg/kg/day for 4 days; summary of the method: as §2
Rattus norvegicus [13] = assay: Percent change in triglycerides following oral administration of compound in normal chow-fed rats at 100 mg/kg/day for 4 days; summary of the method: as §2

Row | Compound | Change (Rattus norvegicus [1]) [%] | Change (Cricetinae gen. sp. [2]) [%] | Change (Cricetinae gen. sp. [3]) [%] | Change (Cricetinae gen. sp. [4]) [%] | Change (Cricetinae gen. sp. [5]) [%] | Change (Rattus norvegicus [6]) [%] | Change (Rattus norvegicus [7]) [%] | Change (Cricetinae gen. sp. [8]) [%] | Change (Rattus norvegicus [9]) [%] | Change (Rattus norvegicus [10]) [%] | Change (Rattus norvegicus [11]) [%] | Change (Rattus norvegicus [12]) [%] | Change (Rattus norvegicus [13]) [%]
1 | Cc1ccc(C)c(N2C(=O)CON(C)C2=S)c1 | 28 | -40.1 | -25.5 | -23.8 | -13.8 | 26 | 61.5 | 48.3 | 72 | 9.1 | 87.2 | 75.2 | -31.6
2 | CCN1CC(=O)N(c2ccccc2C(C)C)C1=S | 71 | -41 | -4.5 | -10.1 | -5.9 | 10 | 73.7 | 19.5 | 201 | 24.6 | 90.6 | 111.4 | -27.5
3 | Cc1cccc(Cl)c1N1C(=O)CON(C)C1=S | -2.7 | -22.4 | 5.2 | 38.6 | -21.4 | -30 | 80.8 | -28.1 | 100 | 11.7 | 52.8 | 40.4 | -61.5
